According to ChEMBL document CHEMBL4007484, “Pharmacokinetic optimitzation of CCG-203971: Novel inhibitors of the Rho/MRTF/SRF transcriptional pathway as potential antifibrotic therapeutics for systemic scleroderma” (Bioorg Med Chem Lett, 2017):

Legend:
[1] = Inhibition of Rho/MRTF/SRF pathway (unknown origin) expressed in HEK293T cells assessed as reduction in Galpha12-stimulated MRTF-selective SRE.L promoter-driven luciferase activity after overnight incubation by luminescence assay; assay type: cell-based, Homo sapiens
In short: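 Signal was stimulated with Gα12 and luciferase activity was read. IC50 in μM is the mean of n ≥ 3.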

Liver [2] = test: Half life in CD-1 mouse liver microsomes at 1 uM in presence of NADPH by LC-MS/MS analysis; assay type: ADME, microsome
In short: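 Half-life measured by incubation in mouse liver microsomes.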

Homo sapiens = species: Homo sapiens; test: Inhibition of Rho/MRTF/SRF pathway in human primary dermal fibroblasts assessed as inhibition of TGF-beta-stimulated ACTA2 gene expression by measuring ACTA2 mRNA level at 10 uM after 24 hrs by qRT-PCR method relative to control; parameters: scale not given: the % may be the effect or the level left
In short: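 Primary human dermal fibroblasts stimulated with TGF-β and treated with compound at 10 μM for 24 h. ACTA2 mRNA was measured by qPCR and expressed as percent of control, mean of n=3.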

[3] = Thermodynamic aqueous solubility of the compound in water by nitrogen detection method; assay type: physicochemical; conditions: buffer
In short: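 Thermodynamic solubility in water, reported in μg/mL.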

Liver [4] = test: Drug level in CD-1 mouse liver microsomes treated with CCG-222740 at 20 uM after 3 mins in presence of NADPH by LC-MS/MS analysis; assay type: ADME, microsome; conditions: 0.05 h
Mus musculus [5] = test: Antifibrotic activity in C57BL/6 mouse bleomycin-induced dermal fibrosis model assessed as inhibition of dermal thickness at 50 mg/kg, po qd for 2 weeks by Masson's trichrome staining based microscopic method relative to control; assay type: functional; conditions: C57BL/6, po, 336 h
In short: (§1)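 Three groups of mice (n=8) dosed daily for 14 days. The groups were: intracutaneous PBS; intracutaneous bleomycin plus vehicle by oral gavage; intracutaneous bleomycin plus test compound at 50 mg/kg by oral gavage. Read-outs were dermal thickness and skin hydroxyproline content. Each is given as the reduction of the bleomycin-induced increase.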

Mus musculus [6] = test: Antifibrotic activity in C57BL/6 mouse bleomycin-induced dermal fibrosis model assessed as inhibition ofhydroxyproline content at 50 mg/kg, po qd for 2 weeks relative to control; assay type: functional; conditions: C57BL/6, po, 336 h; in short: as §1
[7] = Plasma concentration in CD-1 mouse at 10 mg/kg, ip or 20 mg/kg, po administered via gavage as single dose measured at 0.5 hrs post dose by LC-MS/MS analysis; assay type: ADME, organism-based
In short: (§2)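 Plasma concentration in μM after a single dose in mice (IP 10 mg/kg or PO gavage 20 mg/kg), sampled at 0.5 h and at 7 h post-dose.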

[8] = AUC (0 to 7 hrs) in CD-1 mouse at 10 mg/kg, ip administered as single dose by LC-MS/MS analysis; assay type: ADME, organism-based; parameters: dose 10 mg/kg, time < 7 hr, route intraperitoneal; conditions: in vivo
In short: (§3)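 Mice dosed once, by intraperitoneal injection at 10 mg/kg or by oral gavage at 20 mg/kg. AUC is estimated from the plasma concentration curve over 0–7 h and is expressed as hr.ng/mL.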

[9] = AUC (0 to 7 hrs) in CD-1 mouse at 20 mg/kg, po administered via gavage as single dose by LC-MS/MS analysis; assay type: ADME, organism-based; parameters: time < 7 hr, dose 20 mg/kg, route oral; conditions: in vivo; in short: as §3
[10] = Plasma concentration in CD-1 mouse at 10 mg/kg, ip or 20 mg/kg, po administered via gavage as single dose measured at 7 hrs post dose by LC-MS/MS analysis; assay type: ADME, organism-based; in short: as §2
Liver [11] = test: Drug metabolism in CD-1 mouse liver microsomes assessed as oxidative metabolism at 20 uM after 3 mins in presence of NADPH by LC-MS/MS analysis; assay type: ADME, microsome; conditions: 0.05 h
Liver [12] = test: Drug metabolism in CD-1 mouse liver microsomes assessed as 5,5-difluoro-1-(3-(furan-2-yl)benzoyl)piperidine-3-carboxylic acid formation at 20 uM after 3 mins in presence of NADPH by LC-MS/MS analysis; assay type: ADME, microsome; conditions: 0.05 h

Row | Compound | IC50 [1] [nM] | t1/2 (Liver [2]) [min] | further results
1 | O=C(Nc1ccc(Cl)cc1)C1CN(C(=O)c2cncc(-c3ccco3)c2)CC(F)(F)C1 (configuration not stated) | 3500 | 3 | 
2 | O=C(Nc1ccc(Cl)cc1)C1CCCN(C(=O)c2cncc(-c3ccco3)c2)C1 (configuration not stated) | 2900 | < 3 | 
3 | O=C(Nc1ccc(Cl)cc1)C1CCCN(C(=O)c2cnc(-c3ccco3)s2)C1 (configuration not stated) | 5800 |  | 
4 | O=C(Nc1ccc(Cl)cc1)C1CCCN(C(=O)c2cc(-c3ccco3)on2)C1 (configuration not stated) | 6800 |  | 
5 | CN(C(=O)C1CCCN(C(=O)c2cccc(-c3ccco3)c2)C1)c1ccc(Cl)cc1 (configuration not stated) | 8600 |  | 
6 | COC(=O)NC1CC(C(=O)Nc2ccc(Cl)cc2)CN(C(=O)c2cccc(-c3ccco3)c2)C1 (configuration not stated) | 5000 |  | 
7 | CC1(C(=O)Nc2ccc(Cl)cc2)CCCN(C(=O)c2cccc(-c3ccco3)c2)C1 (configuration not stated) | 550 | 0.84 | 
8 | O=C(Nc1ccc(Cl)cc1)C1CCCN(C(=O)c2cccc(-c3cn[nH]c3)c2)C1 (configuration not stated) | 3000 | 5.6 | Activity (Homo sapiens): 73%
9 | O=C(Nc1ccc(Cl)cc1)C1CCCN(C(=O)c2cc(-c3ccco3)ncn2)C1 (configuration not stated) | 15300 |  | 
10 | O=C(Nc1ccc(Cl)cc1)C1CN(C(=O)c2cc(-c3ccco3)ccn2)CC(F)(F)C1 (configuration not stated) | 7100 | 2.5 | 
11 | C=C1CC(C(=O)Nc2ccc(Cl)cc2)CN(C(=O)c2cccc(-c3ccco3)c2)C1 (configuration not stated) | 98 | 1.4 | Activity (Homo sapiens): 9.5%
12 | O=C(Nc1ccc(Cl)cc1)C1CN(C(=O)c2cccc(-c3ccccn3)c2)CC(F)(F)C1 (configuration not stated) | 1000 | 9.5 | Therm_solubility [3]: 3.9 µg/mL; Activity (Homo sapiens): 37%
13 | Cn1cncc1-c1cccc(C(=O)N2CC(C(=O)Nc3ccc(Cl)cc3)CC(F)(F)C2)c1 (configuration not stated) | 370 | 16 | Therm_solubility [3]: 14.9 µg/mL; Activity (Homo sapiens): 110%
14 | O=C(NC1CCCN(C(=O)c2cccc(-c3ccco3)c2)C1)c1ccc(Cl)cc1 (configuration not stated) | 4900 |  | 
15 | O=C(Nc1ccc(Cl)cc1)C1CN(C(=O)c2cccc(-c3cncnc3)c2)CC(F)(F)C1 (configuration not stated) | 3200 |  | 
16 | O=C(Nc1ccc(Cl)cc1)C1CCCN(C(=O)c2csc(-c3ccco3)n2)C1 (configuration not stated) | 6200 |  | 
17 | CC(=O)N1CCN(C(=O)c2cccc(-c3ccco3)c2)CC1C(=O)Nc1ccc(Cl)cc1 (configuration not stated) | 21000 |  | 
18 | O=C(Nc1ccc(Cl)cc1)C1CN(C(=O)c2cccc(-n3cccn3)c2)CC(F)(F)C1 (configuration not stated) | 680 | 4.8 | Therm_solubility [3]: 23 µg/mL; Activity (Homo sapiens): 140%
19 | O=C(Nc1ccc(Cl)cc1)C1CCCN(C(=O)c2cccc(-n3cccn3)c2)C1 (configuration not stated) | 2900 | 1.7 | 
20 | O=C(c1cccc(-c2ccco2)c1)N1CCCC(COc2ccc(Cl)cc2)C1 (configuration not stated) | 810 | 1.8 | 

Row | Compound | IC50 [1] [nM] | t1/2 (Liver [2]) [min] | further results
21 | O=C(O)C1CN(C(=O)c2cccc(-c3ccco3)c2)CC(F)(F)C1 (configuration not stated) |  |  | Drug metabolism (Liver [4]): Metabolite_Detected
22 | O=C(Nc1ccc(Cl)cc1)C1CCCN(C(=O)c2cc(-c3ccco3)ccn2)C1 (configuration not stated) | 1900 | < 3 | 
23 | O=C(Nc1ccc(Cl)cc1)C1CN(C(=O)c2cncc(-c3ccncc3)c2)CC(F)(F)C1 (configuration not stated) | 1200 | 7.7 | Therm_solubility [3]: 62 µg/mL; Activity (Homo sapiens): 190%
24 | O=C(Nc1ccc(Cl)cc1)C1CN(C(=O)c2cccc(-c3ncccn3)c2)CC(F)(F)C1 (configuration not stated) | 3000 | 11.9 | Therm_solubility [3]: 75.4 µg/mL; Activity (Homo sapiens): 65%
25 | CC(=O)NC1CC(C(=O)Nc2ccc(Cl)cc2)CN(C(=O)c2cccc(-c3ccco3)c2)C1 (configuration not stated) | 5000 |  | 
26 | O=C(Nc1ccc(Cl)cc1)C1CN(C(=O)c2cccc(-c3ccncc3)c2)CC(F)(F)C1 (configuration not stated) | 550 | 7.8 | inhibition in vivo at 50 mg/kg (Mus musculus [5]): 55%; inhibition in vivo at 50 mg/kg (Mus musculus [6]): 62%; Therm_solubility [3]: 23.1 µg/mL; Activity (Homo sapiens): 31%; concentration at 0.5 h [7]: 14.4 µM; AUC(0-t) at 7 h [8]: 15300 ng·h/mL; AUC(0-t) at 7 h [9]: 33700 ng·h/mL; concentration at 7 h [10]: 2.4 µM
27 | O=C1CC(C(=O)Nc2ccc(Cl)cc2)CN(C(=O)c2cccc(-c3ccco3)c2)C1 (configuration not stated) | 3900 |  | 
28 | O=C(Nc1ccc(Cl)cc1)C1CN(C(=O)c2cccc(-c3ncc[nH]3)c2)CC(F)(F)C1 (configuration not stated) | 5500 |  | 
29 | O=C(Nc1ccc(Cl)cc1)C1CN(C(=O)c2cccc(-c3cccnc3)c2)CC(F)(F)C1 (configuration not stated) | 900 | < 3 | 
30 | O=C(Nc1ccc(Cl)cc1)C1CN(C(=O)c2cccc(-c3ccco3)c2)CCO1 (configuration not stated) | 3100 |  | 
31 | O=C(Nc1ccc(Cl)cc1)C1CCCN(C(=O)c2cccc(-c3cc[nH]n3)c2)C1 (configuration not stated) | 920 | 3.4 | 
32 | O=C(Nc1ccc(Cl)cc1)C1CCCN(C(=O)c2cccc(-c3ccco3)c2)C1 (configuration not stated) | 640 | 1.6 | Drug metabolism (Liver [11]): Metabolite_Detected; Therm_solubility [3]: 13.4 µg/mL; Activity (Homo sapiens): 37%; AUC(0-t) at 7 h [8]: 1200 ng·h/mL
33 | O=C(Nc1ccc(Cl)cc1)C1CCCN(C(=O)c2cccc(-n3ccnc3)c2)C1 (configuration not stated) | 5200 |  | 
34 | CN(C)C1CC(C(=O)Nc2ccc(Cl)cc2)CN(C(=O)c2cccc(-c3ccco3)c2)C1 (configuration not stated) | 5800 | 3.3 | 
35 | O=C(Nc1ccc(Cl)cc1)C1CN(C(=O)c2cc(F)cc(-c3ccncc3)c2)CC(F)(F)C1 (configuration not stated) | 530 | 6.9 | Therm_solubility [3]: 9.8 µg/mL; Activity (Homo sapiens): 14%; concentration at 0.5 h [7]: 13.2 µM; AUC(0-t) at 7 h [8]: 26700 ng·h/mL; AUC(0-t) at 7 h [9]: 36400 ng·h/mL; concentration at 7 h [10]: 1.3 µM
36 | O=C(Nc1ccc(Cl)cc1)C1CCCN(C(=O)c2cc(-c3ccco3)[nH]n2)C1 (configuration not stated) | 5300 |  | 
37 | COC(=O)N1CCN(C(=O)c2cccc(-c3ccco3)c2)CC1C(=O)Nc1ccc(Cl)cc1 (configuration not stated) | 2700 |  | 
38 | O=C(Nc1ccc(Cl)cc1)C1CN(C(=O)c2cccc(-c3ccco3)c2)CC(F)(F)C1 (configuration not stated) | 600 | 4.9 | Drug metabolism (Liver [12]): Metabolite_Detected; Therm_solubility [3]: 2.3 µg/mL; Activity (Homo sapiens): 9.3%; AUC(0-t) at 7 h [8]: 9200 ng·h/mL
39 | O=C(c1cccc(-c2ccco2)c1)N1CCCC(F)(C(=O)Nc2ccc(Cl)cc2)C1 (configuration not stated) | 800 | 2.8 | 
40 | O=C(Nc1ccc(Cl)cc1)C1CN(C(=O)c2cccc(-c3cn[nH]c3)c2)CC(F)(F)C1 (configuration not stated) | 4500 | 13 | 
